# Data from ChEMBL document CHEMBL4477200, “Design, Synthesis, and Preclinical Evaluation of 4-Substituted-5-methyl-furo[2,3-d]pyrimidines as Microtubule Targeting Agents That Are Effective against Multidrug Resistant Cancer Cells” (J Med Chem, 2016).
# Calls of active or inactive are those of the source. The calls are words filed in the database; no cut-off is given here.
# Tests used:
# HeLa [1] = assay: Cell cycle arrest in human HeLa cells assessed as accumulation at G2/M phase at 5 times IC50 after 18 hrs by flow cytometry (reference value: 17.11 +/- 1.09%); assay type: functional
# Tubulin (Homo sapiens) = Tubulin (Homo sapiens) (UniProt P68371+Q9H4B7+P0DPH7+P68366+Q13509+Q71U36+P04350+Q3ZCM7+P07437+P68363+Q9BQE3+Q6PEY2+Q13885+Q9BVA1+Q9BUF5); assay: Induction of microtubule disruption in human HeLa cells assessed as multipolarization of spindle at 5 times IC50 incubated for 18 hrs by indirect immunofluorescence analysis relative to vehicle-treated control; assay type: cell-based
# Procedure, shortened: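 Mitotic spindles and microtubules were imaged by indirect immunofluorescence with a β-tubulin antibody and compared with vehicle-treated cells.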
# Tubulin = Tubulin (Bos taurus, UniProt Q6B856+Q862L2+Q862F3); assay: Inhibition of tubulin assembly in bovine brain […] assessed as reduction in turbidity increase preincubated for 15 mins followed by GTP addition measured for 20 mins by spectrophotometric analysis
# Procedure, shortened: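 Purified bovine brain tubulin, 1.0 mg/mL (10 µM), was preincubated 15 min at 30 °C in 0.8 M monosodium glutamate (pH 6.6) with compound and 4% DMSO. Mixtures were chilled and 0.4 mM GTP added. Turbidity was followed for 20 min at 30 °C. IC50 is the concentration halving the turbidity increase, interpolated between tested concentrations.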
# CCRF-CEM = assay: Cytotoxicity against human CCRF-CEM cells assessed as growth inhibition after 48 hrs by SRB assay; assay type: functional
# HL-60(TB) = assay: Cytotoxicity against human HL-60(TB) cells assessed as growth inhibition after 48 hrs by SRB assay; assay type: functional; details: HL-60, 48 h
# K562 = assay: Cytotoxicity against human K562 cells assessed as growth inhibition after 48 hrs by SRB assay; assay type: functional; details: K562, 48 h
# A549 = assay: Cytotoxicity against human A549 cells assessed as growth inhibition after 48 hrs by SRB assay; assay type: functional; details: A549, 48 h
# HOP-62 = assay: Cytotoxicity against human HOP62 cells assessed as growth inhibition after 48 hrs by SRB assay; assay type: functional; details: HOP-62, 48 h
# HOP-92 = assay: Cytotoxicity against human HOP92 cells assessed as growth inhibition after 48 hrs by SRB assay; assay type: functional; details: HOP-92, 48 h
# NCI-H522 = assay: Cytotoxicity against human NCI-H522 cells assessed as growth inhibition after 48 hrs by SRB assay; assay type: functional; details: NCI-H522, 48 h
# HCC 2998 = assay: Cytotoxicity against human HCC2998 cells assessed as growth inhibition after 48 hrs by SRB assay; assay type: functional; details: HCC 2998, 48 h
# SW-620 = assay: Cytotoxicity against human SW620 cells assessed as growth inhibition after 48 hrs by SRB assay; assay type: functional; details: SW-620, 48 h
# SF-539 = assay: Cytotoxicity against human SF539 cells assessed as growth inhibition after 48 hrs by SRB assay; assay type: functional; details: SF-539, 48 h
# M14 = assay: Cytotoxicity against human M14 cells assessed as growth inhibition after 48 hrs by SRB assay; assay type: functional; details: M14, 48 h
# UACC-62 = assay: Cytotoxicity against human UACC62 cells assessed as growth inhibition after 48 hrs by SRB assay; assay type: functional; details: UACC-62, 48 h
# OVCAR-4 = assay: Cytotoxicity against human OVCAR4 cells assessed as growth inhibition after 48 hrs by SRB assay; assay type: functional; details: OVCAR-4, 48 h
# NCI/ADR-RES = assay: Cytotoxicity against human NCI-ADR-RES cells assessed as growth inhibition after 48 hrs by SRB assay; assay type: functional
# 786-0 = assay: Cytotoxicity against human 786-0 cells assessed as growth inhibition after 48 hrs by SRB assay; assay type: functional; details: 786-0, 48 h
# RXF 393 = assay: Cytotoxicity against human RXF393 cells assessed as growth inhibition after 48 hrs by SRB assay; assay type: functional; details: RXF 393, 48 h
# DU-145 = assay: Cytotoxicity against human DU145 cells assessed as growth inhibition after 48 hrs by SRB assay; assay type: functional; details: DU-145, 48 h
# MDA-MB-231 = assay: Cytotoxicity against human MDA-MB-231 cells assessed as growth inhibition after 48 hrs by SRB assay; assay type: functional; details: MDA-MB-231, 48 h
# BT-549 = assay: Cytotoxicity against human BT549 cells assessed as growth inhibition after 48 hrs by SRB assay; assay type: functional; details: BT-549, 48 h
# MDA-MB-468 = assay: Cytotoxicity against human MDA-MB-468 cells assessed as growth inhibition after 48 hrs by SRB assay; assay type: functional; details: MDA-MB-468, 48 h
# HeLa [2] = assay: Antiproliferative activity against human HeLa cells after 48 hrs by SRB assay; assay type: functional, cell-based
# Procedure, shortened: (§1)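 SRB assay; IC50 is the mean of three independent experiments, each run in triplicate. Cells were kept at 37 °C under 5% CO2. HeLa and SK-OV-3 lines (parental and MDR1-M6/6) were grown in Basal Medium Eagle with 10% FBS, 1% GlutaMAX and 50 µg/mL gentamycin. HeLa WTβIII was grown in DMEM with 10% FBS.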
# HeLa [3] = assay: Antiproliferative activity against multidrug resistant human HeLa cells expressing wild type beta3 tubulin after 48 hrs by SRB assay; assay type: functional, cell-based; procedure, shortened: as §1
# SK-OV-3 = assay: Relative ratio of IC50 for human SKOV3 cells expressing MDR1-M6/6 to IC50 for human SKOV3 cells; assay type: functional
# Procedure, shortened: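 Rr is the IC50 in Pgp-expressing SK-OV-3 MDR1-M6/6 cells divided by the IC50 in parental SK-OV-3 cells. Both IC50s come from the SRB assay, averaging three independent experiments run in triplicate.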
# HeLa [4] = assay: Relative ratio of IC50 for human HeLa cells expressing wild type beta3 tubulin to IC50 for human HeLa cells; assay type: functional
compound,measurement,setting,value
COc1ccc(N(C)c2ncnc3occ(C)c23)cc1,Activity,HeLa [1],66.99%
same,Activity,Tubulin (Homo sapiens),Active
same,IC50,Tubulin,3300 nM
same,GI50,CCRF-CEM,< 10 nM
same,GI50,HL-60(TB),< 10 nM
same,GI50,K562,< 10 nM
same,GI50,A549,< 10 nM
same,GI50,HOP-62,18.4 nM
same,GI50,HOP-92,62.5 nM
same,GI50,NCI-H522,< 10 nM
same,GI50,HCC 2998,< 10 nM
same,GI50,SW-620,< 10 nM
same,GI50,SF-539,< 10 nM
same,GI50,M14,< 10 nM
same,GI50,UACC-62,29.6 nM
same,GI50,OVCAR-4,< 10 nM
same,GI50,NCI/ADR-RES,< 10 nM
same,GI50,786-0,< 10 nM
same,GI50,RXF 393,< 10 nM
same,GI50,DU-145,< 10 nM
same,GI50,MDA-MB-231,< 10 nM
same,GI50,BT-549,59.6 nM
same,GI50,MDA-MB-468,< 10 nM
same,IC50,HeLa [2],9.5 nM
same,IC50,HeLa [3],8.1 nM
same,Ratio IC50,SK-OV-3,1.1
same,Ratio IC50,HeLa [4],0.9
